Results from article PMC9532533 (Acta Pharmaceutica Sinica. B, 2022).

Experiments:
[1] = tested on: phosphorylation of KIT^D816V and downstream STAT3 and ERK; assay: Western blot of KIT signaling in 32D KIT^D816V cells; assay type: cell-based, murine; details: 4-h treatment
Pharmacokinetics in mice = assay type: in vivo, male ICR (CD-1) mice; details: male, ICR (CD-1), mouse, plasma; for AUC(0-t) / half-life: po, 10 mg/kg
Procedure, shortened: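 Male ICR (CD-1) mice, n = 3 per route, each given a single dose of test compound: 2 mg/kg i.v. or 10 mg/kg p.o. Plasma drug levels measured by LC/MS/MS, and key PK parameters derived from these concentration data.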

32D KIT^D816V xenografts = assay: In vivo antitumor efficacy, 32D KIT^D816V xenograft; parameters: species or system nude mice; details: i.g., BID × 12; for mortality and body weight loss: whole period of treatment
32D KIT V559D cells = assay: Antiproliferation assay, 32D KIT V559D cells; assay type: cell-based, murine; details: Mus musculus, read-out: GI50, V559D
[2] = tested on: 32D KIT V559D/V654A cells; assay: Antiproliferation assay, 32D KIT V559D/V654A cells; assay type: cell-based, murine; details: Mus musculus, read-out: GI50, V559D/V654A
[3] = tested on: 32D KIT V559D/N822K cells; assay: Antiproliferation assay, 32D KIT V559D/N822K cells; assay type: cell-based, murine; details: Mus musculus, read-out: GI50, V559D/N822K
32D cells = assay: Antiproliferation assay, normal parent 32D cells; assay type: cell-based, murine; details: Mus musculus, read-out: 32D cells (GI50, nmol/L)

In the case of `COCCn1cc(C#Cc2cc(C(=O)NCc3ccsc3)ccc2C)c2c(N)ncnc21` [Compound 57], the “inhibition of phosphorylation of KIT^D816V and downstream STAT3 and ERK” value [1] is reported as “potent inhibition effects”, the AUC(0-t) (Pharmacokinetics in mice) is reported as 233 ng·h/mL and the half-life (Pharmacokinetics in mice) is reported as 1.34 h. For the same compound, the “suppression of growth of 32D KIT^D816V xenografts” value (32D KIT^D816V xenografts; high dose group 100 mg/kg) was 50% and the “mortality and body weight loss” value (32D KIT^D816V xenografts) was “no mortality or obvious body weight loss”.
In the case of `CCn1c(=O)c(-c2cc(NC(=O)Nc3ccccc3)c(F)cc2Br)cc2cnc(NC)cc21` [Ripretinib, ripretinib, reference compound], the “mortality and body weight loss” value (32D KIT^D816V xenografts) is reported as “no mortality or obvious body weight loss”.
In the case of `Cc1ccc(C(=O)NCc2ccsc2)cc1C#Cc1cn(C(C)C)c2ncnc(N)c12` [Compound 54], the GI50 (32D KIT V559D cells) is reported as 0.09 nM, the GI50 [2] is reported as 1.1 nM and the GI50 [3] is reported as 0.8 nM. For the same compound, the GI50 (32D cells) was greater than 1000 nmol/L, the “inhibition of phosphorylation of KIT^D816V and downstream STAT3 and ERK” value [1] was “potent inhibition effects” and the bioavailability (Pharmacokinetics in mice; oral, 10 mpk) was 29.9%. The AUC(0-t) (Pharmacokinetics in mice) was 1280 ng·h/mL, the half-life (Pharmacokinetics in mice) was 2.29 h and the “TGI (tumor growth inhibition)” value (32D KIT^D816V xenografts; 20 mg/kg) was 45%. For the same compound, the “TGI (tumor growth inhibition)” value (32D KIT^D816V xenografts; 40 mg/kg) was 71% and the “mortality and body weight loss” value (32D KIT^D816V xenografts) was “no mortality or obvious body weight loss”.
